Test results taken from ChEMBL document CHEMBL1687740, “Cellular accumulation and pharmacodynamic evaluation of the intracellular activity of CEM-101, a novel fluoroketolide, against Staphylococcus aureus, Listeria monocytogenes, and Legionella pneumophila in human THP-1 macrophages” (Antimicrob Agents Chemother, 2009).
Values after ≈ are worked out from the molar mass of the structure shown. Active and inactive are the calls of the source. The calls are words filed in the database; no cut-off is given here.

How the values were obtained:
THP-1 [1] = test: Drug uptake in human THP1 cells at acidic pH after 30 mins; assay type: ADME, cell-based; details: thp-1, 0.5 h
Outline: (§1)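 30-min accumulation at 37°C, 10 mg/liter extracellular, in culture medium at varied pH. Microbiological drug assay normalized to cell protein, converted at 5 μl/mg protein. n = 3.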

Staphylococcus aureus [2] = test: Antibacterial activity against methicillin-sensitive Staphylococcus aureus ATCC 25923 after 24 hrs; assay type: functional; details: ATCC 25923, 24 h
THP-1 [3] = test: Drug uptake in human THP1 cells at pH 6 to 7 after 30 mins; assay type: ADME, cell-based; details: thp-1, pH 6, 0.5 h; outline: as §1
THP-1 [4] = test: Drug uptake in human THP1 cells after 2 hrs in presence of monensin; assay type: ADME, cell-based; details: thp-1, 2 h
Outline: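 Accumulation at 37°C, 10 mg/liter drug, with monensin 50 μM for 2 h. Microbiological assay normalized to cell protein. n = 3.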

THP-1 [5] = test: Drug uptake in human THP1 cells after 24 hrs in presence of verapamil; assay type: ADME, cell-based; details: thp-1, 24 h
Outline: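 Accumulation at 37°C, 10 mg/liter drug, with verapamil 150 μM for 24 h. Microbiological assay normalized to cell protein. n = 3.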

THP-1 [6] = test: Drug uptake in human THP1 cells after 24 hrs in presence of gemfibrozil; assay type: ADME, cell-based; details: thp-1, 24 h
Outline: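 Accumulation at 37°C, 10 mg/liter drug, with gemfibrozil 250 μM for 24 h. Microbiological assay normalized to cell protein. n = 3.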

Listeria monocytogenes [7] = test: Antibacterial activity against Listeria monocytogenes EGD after 24 hrs; assay type: functional
Legionella pneumophila [8] = test: Antibacterial activity against Legionella pneumophila ATCC 33153 after 48 hrs; assay type: functional; details: ATCC 33153, 48 h
Outline: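 L. pneumophila MIC determined in α-ketoglutarate-buffered yeast extract broth, read after 48 h incubation.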

Staphylococcus aureus [9] = test: Antibacterial activity against methicillin-sensitive Staphylococcus aureus ATCC 25923 at pH 5.5 to 7.4 after 24 hrs; assay type: functional
Listeria monocytogenes [10] = test: Antibacterial activity against Listeria monocytogenes EGD at pH 5.5 to 7.4 after 24 hrs; assay type: functional; details: EGD-e
Legionella pneumophila [11] = test: Antibacterial activity against Legionella pneumophila ATCC 33153 at pH 6.5 to 7.4 after 48 hrs; assay type: functional; details: ATCC 33153, 48 h
Staphylococcus aureus [12] = test: Antibacterial activity against methicillin-sensitive Staphylococcus aureus ATCC 25923 assessed as decrease of CFU at 4 mg/liter; assay type: functional, organism-based
Outline: (§2)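 Short-term 6-h time-kill in broth at pH 7.4 at fixed extracellular concentrations of 0.7 or 4 mg/liter; CFU followed over time; three independent experiments.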

Staphylococcus aureus [13] = test: Antibacterial activity against methicillin-sensitive Staphylococcus aureus ATCC 25923 infected in human THP1 cells assessed as decrease of intracellular CFU at 4 mg/liter; assay type: functional
Outline: (§3)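 Phagocytosed bacteria in THP-1 macrophages exposed to a fixed extracellular concentration of 0.7 or 4 mg/liter; intracellular CFU followed over 6 h; three independent experiments.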

Staphylococcus aureus [14] = test: Antibacterial activity against methicillin-sensitive Staphylococcus aureus ATCC 25923 assessed as decrease of CFU after 24 hrs relative to initial inoculum; assay type: functional
Outline: (§4)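 24-h concentration-response in Mueller-Hinton broth; original inoculum (0.97 ± 0.24) × 10⁶ CFU/ml. Hill equation fit (slope factor 1). Emax = log10 CFU decrease from inoculum extrapolated to infinite concentration. Cs = concentration giving CFU equal to inoculum, by graphical intrapolation. Counts under five taken as below detection. n = 3.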

Staphylococcus aureus [15] = test: Antibacterial activity against methicillin-sensitive Staphylococcus aureus ATCC 25923 assessed as decrease of CFU after 24 hrs; assay type: functional, organism-based; details: ATCC 25923, 24 h; outline: as §4
Staphylococcus aureus [16] = test: Antibacterial activity against methicillin-sensitive Staphylococcus aureus ATCC 25923 assessed as concentration required to no apparent bacterial growth after 24 hrs; assay type: functional; outline: as §4
Staphylococcus aureus [17] = test: Antibacterial activity against methicillin-sensitive Staphylococcus aureus ATCC 25923 infected in human THP1 cells assessed as decrease of CFU after 24 hrs relative to initial inoculum; assay type: functional, THP-1
Outline: (§5)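 THP-1 macrophages infected, non-phagocytosed bacteria removed, then exposed 24 h over a concentration range. Postphagocytosis inoculum (2.74 ± 0.55) × 10⁶ CFU/mg protein. Hill fit (slope 1). […] Cs = no change from inoculum, by graphical intrapolation. n = 3.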

Staphylococcus aureus [18] = test: Antibacterial activity against methicillin-sensitive Staphylococcus aureus ATCC 25923 infected in human THP1 cells assessed as decrease of CFU after 24 hrs; assay type: functional, organism-based; details: ATCC 25923, THP-1, 24 h; outline: as §5
Staphylococcus aureus [19] = test: Antibacterial activity against methicillin-sensitive Staphylococcus aureus ATCC 25923 infected in human THP1 cells assessed as concentration required to no apparent bacterial growth after 24 hrs; assay type: functional, THP-1; outline: as §5
Listeria monocytogenes [20] = test: Antibacterial activity against […] Listeria monocytogenes EGD assessed as decrease of CFU after 24 hrs relative to initial inoculum; assay type: functional, EGD-e
Listeria monocytogenes [21] = test: Antibacterial activity against […] Listeria monocytogenes EGD assessed as decrease of CFU after 24 hrs; assay type: functional, organism-based; details: EGD-e
Listeria monocytogenes [22] = test: Antibacterial activity against […] Listeria monocytogenes EGD assessed as concentration required to no apparent bacterial growth after 24 hrs; assay type: functional, EGD-e
Legionella pneumophila [23] = test: Antibacterial activity against Legionella pneumophila infected in human THP1 cells assessed as decrease of CFU after 48 hrs; details: THP-1, 48 h
Legionella pneumophila [24] = test: Antibacterial activity against Legionella pneumophila infected in human THP1 cells assessed as decrease of CFU after 48 hrs relative to initial inoculum
Legionella pneumophila [25] = test: Antibacterial activity against Legionella pneumophila infected in human THP1 cells assessed as concentration required to no apparent bacterial growth after 48 hrs
THP-1 [26] = test: Drug uptake in human THP1 cells after 24 hrs relative to extracellular concentration; assay type: ADME, cell-based; details: thp-1, 24 h
Outline: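 THP-1 cells incubated at 37°C with drug at 10 mg/liter extracellular, accumulation followed up to 24 h. Cell-associated drug assayed microbiologically with S. aureus ATCC 25923, normalized to cell protein (Folin-Ciocalteu/biuret) and converted at 5 μl/mg protein to the cellular/extracellular concentration ratio. n = 3.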

Staphylococcus aureus [27] = test: Antibacterial activity against methicillin-sensitive Staphylococcus aureus ATCC 25923 by time kill study; assay type: functional; outline: as §2
Staphylococcus aureus [28] = test: Antibacterial activity against methicillin-sensitive Staphylococcus aureus ATCC 25923 assessed as decrease of CFU at 0.7 mg/liter; assay type: functional, organism-based; outline: as §2
Staphylococcus aureus [29] = test: Antibacterial activity against methicillin-sensitive Staphylococcus aureus ATCC 25923 infected in human THP1 cells assessed as decrease of intracellular CFU at 0.7 mg/liter; assay type: functional, organism-based; details: THP-1; outline: as §3

SMILES: CC[C@H]1OC(=O)[C@H](C)[C@@H](O[C@H]2C[C@@](C)(OC)[C@@H](O)[C@H](C)O2)[C@H](C)[C@@H](O[C@@H]2O[C@H](C)C[C@H](N(C)C)[C@H]2O)[C@](C)(O)C[C@@H](C)CN(C)[C@H](C)[C@@H](O)[C@]1(C)O [AZITHROMYCIN]
- Drug uptake (THP-1 [1]): Not Active
- MIC (Staphylococcus aureus [2]): 0.5 µg/mL (≈ 0.668 µM)
- Drug uptake (THP-1 [3]): Active
- Drug uptake (THP-1 [4]): Not Active
- Drug uptake (THP-1 [5]): Active
- Drug uptake (THP-1 [6]): Active
- MIC (Listeria monocytogenes [7]): 1 µg/mL (≈ 1.34 µM)
- MIC (Legionella pneumophila [8]): 0.016 µg/mL (≈ 0.0214 µM)
- MIC (Staphylococcus aureus [9]): inactive
- MIC (Listeria monocytogenes [10]): inactive
- MIC (Legionella pneumophila [11]): 0.01 µg/mL (≈ 0.0134 µM)
- Activity (Staphylococcus aureus [12]): Active
- Activity (Staphylococcus aureus [13]; THP-1): inactive
- log10cfu (Staphylococcus aureus [14]): -1
- EC50 (Staphylococcus aureus [15]): 0.12 µg/mL (≈ 0.16 µM)
- Activity (Staphylococcus aureus [16]): 0.29 mg/L
- log10cfu (Staphylococcus aureus [17]): -0.29
- EC50 (Staphylococcus aureus [18]): 0.024 µg/mL (≈ 0.032 µM)
- Activity (Staphylococcus aureus [19]): 0.63 mg/L
- log10cfu (Listeria monocytogenes [20]): -0.81
- EC50 (Listeria monocytogenes [21]): 2.66 µg/mL (≈ 3.55 µM)
- Activity (Listeria monocytogenes [22]): 11.6 mg/L
- EC50 (Legionella pneumophila [23]): 2.86 µg/mL (≈ 3.82 µM)
- log10cfu (Legionella pneumophila [24]): -0.83
- Activity (Legionella pneumophila [25]): 2.9 mg/L

SMILES: CC[C@H]1OC(=O)[C@H](C)[C@@H](O[C@H]2C[C@@](C)(OC)[C@@H](O)[C@H](C)O2)[C@H](C)[C@@H](O[C@@H]2O[C@H](C)C[C@H](N(C)C)[C@H]2O)[C@](C)(OC)C[C@@H](C)C(=O)[C@H](C)[C@@H](O)[C@]1(C)O [CLARITHROMYCIN]
- Drug uptake (THP-1 [5]): Active
- Drug uptake (THP-1 [6]): Active
- MIC (Staphylococcus aureus [9]): inactive
- MIC (Listeria monocytogenes [10]): inactive
- log10cfu (Staphylococcus aureus [14]): -1.41
- EC50 (Staphylococcus aureus [15]): 0.8 µg/mL (≈ 1.07 µM)
- Activity (Staphylococcus aureus [16]): 1.32 mg/L
- log10cfu (Staphylococcus aureus [17]): -0.18
- EC50 (Staphylococcus aureus [18]): 0.046 µg/mL (≈ 0.0615 µM)
- Activity (Staphylococcus aureus [19]): 0.84 mg/L

SMILES: CC[C@H]1OC(=O)[C@@](C)(F)C(=O)[C@H](C)[C@@H](O[C@@H]2O[C@H](C)C[C@H](N(C)C)[C@H]2O)[C@](C)(OC)C[C@@H](C)C(=O)[C@H](C)[C@H]2N(CCCCn3cc(-c4cccc(N)c4)nn3)C(=O)O[C@]12C [SOLITHROMYCIN]
- fold change (FC) (THP-1 [26]): 350
- Drug uptake (THP-1 [1]): Not Active
- MIC (Staphylococcus aureus [2]): 0.06 µg/mL (≈ 0.071 µM)
- Time (Staphylococcus aureus [27]): 6 h
- Drug uptake (THP-1 [3]): Active
- Drug uptake (THP-1 [4]): Not Active
- Drug uptake (THP-1 [5]): Active
- Drug uptake (THP-1 [6]): Active
- MIC (Listeria monocytogenes [7]): 0.004 µg/mL (≈ 0.00473 µM)
- MIC (Legionella pneumophila [8]): 0.004 µg/mL (≈ 0.00473 µM)
- MIC (Staphylococcus aureus [9]; ATCC 25923, 24 h): 0.06 µg/mL (≈ 0.071 µM)
- MIC (Listeria monocytogenes [10]): 0.0039 µg/mL (≈ 0.00462 µM)
- MIC (Legionella pneumophila [11]): 0.005 µg/mL (≈ 0.00592 µM)
- Activity (Staphylococcus aureus [28]): Active
- Activity (Staphylococcus aureus [29]): Active
- log10cfu (Staphylococcus aureus [13]): 1.5
- log10cfu (Staphylococcus aureus [14]): -1.37
- EC50 (Staphylococcus aureus [15]): 0.03 µg/mL (≈ 0.0355 µM)
- Activity (Staphylococcus aureus [16]): 0.06 mg/L
- log10cfu (Staphylococcus aureus [17]): -0.86
- EC50 (Staphylococcus aureus [18]): 0.0068 µg/mL (≈ 0.00805 µM)
- Activity (Staphylococcus aureus [19]): 0.022 mg/L
- log10cfu (Listeria monocytogenes [20]): -0.66
- EC50 (Listeria monocytogenes [21]): 0.02 µg/mL (≈ 0.0237 µM)
- Activity (Listeria monocytogenes [22]): 0.11 mg/L
- EC50 (Legionella pneumophila [23]): 0.052 µg/mL (≈ 0.0615 µM)
- log10cfu (Legionella pneumophila [24]): -1.03
- Activity (Legionella pneumophila [25]): 0.018 mg/L

SMILES: CC[C@H]1OC(=O)[C@H](C)C(=O)[C@H](C)[C@@H](O[C@@H]2O[C@H](C)C[C@H](N(C)C)[C@H]2O)[C@](C)(OC)C[C@@H](C)C(=O)[C@H](C)[C@H]2N(CCCCn3cnc(-c4cccnc4)c3)C(=O)O[C@]12C [TELITHROMYCIN]
- Drug uptake (THP-1 [5]): Active
- Drug uptake (THP-1 [6]): Active
- MIC (Staphylococcus aureus [9]): inactive
- MIC (Listeria monocytogenes [10]): inactive
- log10cfu (Staphylococcus aureus [14]): -1.23
- EC50 (Staphylococcus aureus [15]): 1.78 µg/mL (≈ 2.19 µM)
- Activity (Staphylococcus aureus [16]): 3.4 mg/L
- log10cfu (Staphylococcus aureus [17]): 0.04
- EC50 (Staphylococcus aureus [18]): 0.11 µg/mL (≈ 0.135 µM)
- Activity (Staphylococcus aureus [19]): >50 mg/L
